Results on 20 compounds are retold here after ChEMBL document CHEMBL4819084, “Discovery of 3,5-dimethylisoxazole derivatives as novel, potent inhibitors for bromodomain and extraterminal domain (BET) family” (Bioorg Med Chem, 2021).

pIC50: −log10 of the molar value.

Data set [1] in a line: Cytotoxicity against human MCF-10A cells assessed as inhibition of cell proliferation at 2 uM incubated for 48 hrs by MTT assay. The data set is classed as cell-based. The gist of the method:
(§1)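 Cryopreserved cells thawed at 37 °C, cultured one day, then seeded at 5000–10,000 cells/well in 96-well plates and left overnight to attach. Compound added at a single concentration or as a gradient series and incubated 48 h. MTT solution added and absorbance read.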

Data set [2] relates to CT26. Briefly: Antiproliferative activity against […] assessed as inhibition of cell proliferation at 2 uM incubated for 48 hrs by MTT assay relative to control. The data set is classed as functional. Conditions: Mus musculus. An outline of the steps:
as §1

The next data set deals with MCF7. Briefly: Antiproliferative activity against human MCF7 cells assessed as inhibition of cell proliferation at 2 uM incubated for 48 hrs by MTT assay relative to control. It counts as functional. An outline of the steps:
as §1
A general note: Tetrazolium dyes change colour on reduction, which living cells bring about.

Data set [3] concerns HepG2. Kind of data set: Antiproliferative activity against human HepG2 cells assessed as inhibition of cell proliferation at 2 uM incubated for 48 hrs by MTT assay relative to control. It counts as functional. The gist of the method:
as §1

Another data set deals with HCT-116. Briefly: Antiproliferative activity against human HCT-116 cells assessed as inhibition of cell proliferation at 2 uM incubated for 48 hrs by MTT assay relative to control. The data set is classed as functional. An outline of the steps:
as §1

Data set [4] has as its system U-266. Kind of data set: Antiproliferative activity against human U-266 cells assessed as inhibition of cell proliferation at 0.1 uM incubated for 48 hrs by MTT assay relative to control. It counts as functional. The gist of the method:
as §1

Data set [5] concerns the target Bromodomain-containing protein 4 (Homo sapiens, UniProt O60885). Briefly: Inhibition of BRD4-BD1 (unknown origin) preincubated for 15 mins followed by substrate addition and measured after 1 hr.
Data set [6] concerns CT26. Briefly: Antiproliferative activity against […] assessed as inhibition of cell proliferation incubated for 48 hrs by MTT assay. The note with it: Mus musculus, CT26, 48 h. The data set is classed as functional, cell-based. The gist of the method: as §1
The subject of data set [7] is HepG2. Kind of data set: Antiproliferative activity against human HepG2 cells assessed as inhibition of cell proliferation incubated for 48 hrs by MTT assay. It counts as functional, cell-based. The note with it: HepG2, 48 h. An outline of the steps: as §1
For data set [8], the system named is U-266. Kind of data set: Antiproliferative activity against human U-266 cells assessed as inhibition of cell proliferation incubated for 48 hrs by MTT assay. It counts as functional, cell-based. The note with it: U-266, 48 h. An outline of the steps:
as §1

For orientation: inhibition means the change of the read-out against control, counted positive when it falls. Usually pIC50 stands for the IC50 on a negative log10 scale, so that one unit is a factor of ten.

On to `Cc1noc(C)c1-c1ccc2c(c1)C(c1ccccc1)N(Cc1nc(-c3ccccc3)cs1)C(=O)N2C` (stereo not given), for which the inhibition at 48 h, 2 µM in data set [1] is 2.7%. Moreover, the inhibition at 2 µM came to 15.5% with CT26 [2], 29.1% in the data set with MCF7, 44.5% in the data set on HepG2 [3] and 26.7% with HCT-116. Also, the inhibition at 0.1 µM with U-266 [4] was determined as 12.7%.

Turning to `Cc1noc(C)c1-c1ccc2c(c1)C(c1ccccc1)N(Cc1nc(-c3ccc(F)cc3)cs1)C(=O)N2C` (stereo not given), the inhibition at 48 h, 2 µM in data set [1] worked out at 8.5%. Besides, the inhibition at 2 µM with CT26 [2] is 16.4%; with MCF7 it was 27.4%; in the data set on HepG2 [3], 41.1%; with HCT-116, 33.3%. Moreover, the inhibition at 0.1 µM in the data set on U-266 [4] came out at 12.6%.

`Cc1noc(C)c1-c1ccc2c(c1)C(c1ccccc1)N(Cc1nnc(-c3ccccc3)s1)C(=O)N2C` (stereo not given) gave a pIC50 in [5] of 7.13. Moreover, in data set [1], the inhibition at 48 h, 2 µM worked out at 3.3%. Also, the inhibition at 2 µM was determined as 28.1% in the data set on CT26 [2], 35.7% with MCF7, 35.2% in the data set with HepG2 [3] and 26.9% in the data set with HCT-116. The inhibition at 0.1 µM with U-266 [4] was determined as 20.3%.

In the case of `Cc1nc(-c2ccccc2)sc1CN1C(=O)N(C)c2ccc(-c3c(C)noc3C)cc2C1c1ccccc1` (stereo not given), in data set [1], the inhibition at 48 h, 2 µM worked out at 4.9%. Besides, the inhibition at 2 µM in the data set on CT26 [2] turned out to be 20.1%; in the data set with MCF7 it was 35.1%; with HepG2 [3] it was 29.2%; in the data set on HCT-116, 28.3%. In the data set with U-266 [4], the inhibition at 0.1 µM came to 7.19%.

Regarding `Cc1nc(-c2ccc(F)cc2)sc1CN1C(=O)N(C)c2ccc(-c3c(C)noc3C)cc2C1c1ccccc1` (stereo not given), the inhibition at 48 h, 2 µM in data set [1] was found to be 6.5%. Moreover, the inhibition at 2 µM in the data set on CT26 [2] was 28.8%; in the data set with MCF7 it was 33.4%; in the data set on HepG2 [3], 26.4%; with HCT-116, 26%. Further, the inhibition at 0.1 µM with U-266 [4] came out at 10%.

Turning to `Cc1noc(C)c1-c1ccc2c(c1)C(c1ccccc1)N(Cc1csc(-c3ccc(F)cc3)n1)C(=O)N2C` (stereo not given), in [1], the inhibition at 48 h, 2 µM came out at 6.8%. The inhibition at 2 µM came to 17% in the data set with CT26 [2], 37.9% in the data set on MCF7, 31.3% in the data set with HepG2 [3] and 31.8% with HCT-116. For the same compound, the inhibition at 0.1 µM in the data set on U-266 [4] was 8.4%.

The compound `Cc1noc(C)c1-c1ccc2c(c1)C(c1ccccc1)N(CC(=O)N1CCN(c3ccc4nnc(Cl)n4n3)CC1)C(=O)N2C` (stereo not given) showed a pIC50 in data set [5] of 8.25. Besides, in [1], the inhibition at 48 h, 2 µM is 10.9%. Also, the inhibition at 2 µM with CT26 [2] was determined as 27.5%; in the data set with MCF7, 33.4%; in the data set on HepG2 [3], 28.5%; in the data set with HCT-116 it was 48.9%. Also, the inhibition at 0.1 µM with U-266 [4] stood at 19.8%.

As to `Cc1noc(C)c1-c1ccc2c(c1)C(c1ccccc1)N(CCOCCN1CCN(c3ccc4nnc(Cl)n4n3)CC1)C(=O)N2C` (stereo not given), the pIC50 in data set [5] was 7.92; in the data set on CT26 [6] it was 4.64; in the data set on HepG2 [7] it was 4.68; in the data set on U-266 [8] it was 5.52. In addition, the inhibition at 48 h, 2 µM in data set [1] was 6%. The inhibition at 2 µM in the data set on CT26 [2] is 25.1%; in the data set with MCF7, 34.7%; in the data set on HepG2 [3], 36.7%; in the data set with HCT-116, 18.7%. Besides, the inhibition at 0.1 µM with U-266 [4] was found to be 29.5%.

For the compound `Cc1noc(C)c1-c1ccc2c(c1)C(c1ccccc1)N(Cc1nnc(-c3ccccc3)o1)C(=O)N2C` (stereo not given), the pIC50 in data set [5] is 7.26; with CT26 [6], 4.67; in the data set with HepG2 [7] it was 4.71; in the data set on U-266 [8], 5.46. In data set [1], the inhibition at 48 h, 2 µM was 12.4%. Moreover, the inhibition at 2 µM in the data set on CT26 [2] worked out at 30.1%; in the data set with MCF7, 34.1%; with HepG2 [3], 34.7%; in the data set on HCT-116, 31.4%. For the same compound, the inhibition at 0.1 µM in the data set with U-266 [4] amounted to 26.7%.

As for `Cc1noc(C)c1-c1ccc2c(c1)C(c1ccccc1)N(CCCCCN1CCN(c3ccc4nnc(Cl)n4n3)CC1)C(=O)N2C` (stereo not given), the pIC50 in [5] is 8.06; in the data set on CT26 [6] it was 4.93; in the data set on HepG2 [7], 4.85; in the data set on U-266 [8], 5.70. The inhibition at 48 h, 2 µM in data set [1] was 9.3%. In addition, the inhibition at 2 µM is 33.8% with CT26 [2], 33.4% in the data set with MCF7, 39.8% in the data set with HepG2 [3] and 39% in the data set on HCT-116. Moreover, the inhibition at 0.1 µM in the data set on U-266 [4] was 48.4%.

With `Cc1noc(C)c1-c1ccc2c(c1)C(c1ccccc1)N(CCCCCCN1CCN(c3ccc4nnc(Cl)n4n3)CC1)C(=O)N2C` (stereo not given), the negative logarithm of the IC50 (pIC50) in data set [5] was 8.51; with CT26 [6] it was 5.10; with HepG2 [7] it was 5.02; with U-266 [8] it was 5.67. Besides, the inhibition at 48 h, 2 µM in data set [1] worked out at 5.3%. The inhibition at 2 µM in the data set on CT26 [2] came to 20.3%; in the data set on MCF7, 33.1%; in the data set with HepG2 [3], 51.9%; in the data set on HCT-116, 44.7%. In addition, the inhibition at 0.1 µM in the data set on U-266 [4] is 45.5%.

In [5], `Cc1noc(C)c1-c1ccc2c(c1)C(c1ccccc1)N(Cc1nnc(-c3ccc(F)cc3)o1)C(=O)N2C` (stereo not given) had a pIC50 of 7.24. The inhibition at 48 h, 2 µM in data set [1] stood at 0.7%. The inhibition at 2 µM stood at 24% in the data set with CT26 [2], 26.7% in the data set on MCF7, 52.8% in the data set on HepG2 [3] and 36.6% in the data set with HCT-116. In addition, the inhibition at 0.1 µM with U-266 [4] was 26.8%.

In [5], `Cc1noc(C)c1-c1ccc2c(c1)C(c1ccccc1)N(Cc1ncc(-c3ccccc3)o1)C(=O)N2C` (stereo not given) showed a pIC50 of 6.98. For the same compound, in [1], the inhibition at 48 h, 2 µM was found to be 3.7%. In addition, the inhibition at 2 µM in the data set with CT26 [2] is 21.2%; in the data set on MCF7 it was 34%; in the data set on HepG2 [3], 50.6%; in the data set on HCT-116, 30%. The inhibition at 0.1 µM in the data set with U-266 [4] amounted to 15.1%.

In [5], `Cc1noc(C)c1-c1ccc2c(c1)C(c1ccccc1)N(CCCCCC(=O)N1CCN(c3ccc4nnc(Cl)n4n3)CC1)C(=O)N2C` (stereo not given) showed a pIC50 of 8.04. In data set [1], the inhibition at 48 h, 2 µM was 14.7%. Besides, the inhibition at 2 µM in the data set on CT26 [2] came out at 25.1%; with MCF7, 33.6%; with HepG2 [3], 30.7%; with HCT-116, 38.4%. For the same compound, in the data set on U-266 [4], the inhibition at 0.1 µM is 31.3%.

In the case of `Cc1noc(C)c1-c1ccc2c(c1)C(c1ccccc1)N(Cc1csc(-c3ccccc3)n1)C(=O)N2C` (stereo not given), the inhibition at 48 h, 2 µM in [1] was determined as 4.4%. In addition, the inhibition at 2 µM in the data set on CT26 [2] was determined as 23.5%; in the data set with MCF7, 17.5%; in the data set with HepG2 [3], 34%; in the data set on HCT-116, 28.4%. The inhibition at 0.1 µM with U-266 [4] amounted to 10.4%.

In data set [5], `Cc1noc(C)c1-c1ccc2c(c1)C(c1ccccc1)N(CCCCBr)C(=O)N2C` (stereo not given) showed a negative-log IC50 (pIC50) of 7.89.

Turning to `Cc1noc(C)c1-c1ccc2c(c1)C(c1ccccc1)NC(=O)N2C` (stereo not given), the pIC50 was 7.28 in data set [5], 4.44 with CT26 [6], 4.73 with HepG2 [7] and 4.45 in the data set with U-266 [8]. In addition, in data set [1], the inhibition at 48 h, 2 µM was 6.8%. Further, the inhibition at 2 µM is 44% in the data set with CT26 [2], 33.5% in the data set with MCF7, 32.5% in the data set with HepG2 [3] and 27.8% with HCT-116. In the data set on U-266 [4], the inhibition at 0.1 µM came out at 13.1%.

Consider `CCS(=O)(=O)Nc1ccc(Oc2ccc(F)cc2F)c(-c2cn(C)c(=O)c3[nH]ccc23)c1` [MIVEBRESIB], for which the pIC50 was 4.32 in the data set on CT26 [6] and 5.69 with U-266 [8].

In data set [5], `Cc1noc(C)c1-c1ccc2c(c1)C(c1ccccc1)N(CCCCCCCC(=O)N1CCN(c3ccc4nnc(Cl)n4n3)CC1)C(=O)N2C` (stereo not given) had a pIC50 of 7.43. Moreover, the inhibition at 48 h, 2 µM in [1] amounted to 0.5%. The inhibition at 2 µM in the data set with CT26 [2] was found to be 8.8%; in the data set with MCF7, 28.7%; in the data set on HepG2 [3] it was 13.6%; in the data set on HCT-116, 14.1%. In addition, the inhibition at 0.1 µM with U-266 [4] came to 8.5%.

With `Cc1sc2c(c1C)C(c1ccc(Cl)cc1)=N[C@@H](CC(=O)OC(C)(C)C)c1nnc(C)n1-2`, in data set [1], the inhibition at 48 h, 2 µM was 6.5%. For the same compound, the inhibition at 2 µM with CT26 [2] was 37.9%; in the data set with MCF7, 35.4%; in the data set with HepG2 [3], 22.2%; with HCT-116, 30.3%. Besides, the inhibition at 0.1 µM in the data set on U-266 [4] was 35.7%. The pIC50 with CT26 [6] is 4.54; in the data set with HepG2 [7] it was 4.74; in the data set on U-266 [8] it was 5.46.
